Test system: Fibroblast
Experiment: Multiplex assay against human fibroblast
Assay type: toxicity, cell-based
How it was run: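 Compound was added to live cells that had been stained at seeding with Hoechst33342, BioTracker Green Microtubule Cytoskeleton Dye, MitoTracker Red and Annexin V Alexa Fluor 680, and imaging followed on a CQ1 microscope at 37°C and 5% CO2. CellPathfinder machine-learning gating divided cells into Hoechst high-intensity objects or normal cells, normal cells into healthy, pyknosed or fragmented nuclei, and pyknosed cells into mitotic or apoptotic. Tubulin, mitochondrial-mass and membrane-permeability phenotypes are per cents of healthy-nucleus cells.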

[1] = 12 h, 1 µM, compound concentration 1 uM, replicate 1
[2] = 12 h, 1 µM, compound concentration 1 uM, replicate 2
[3] = 12 h, 10 µM, compound concentration 10 uM, replicate 1
[4] = 12 h, 10 µM, compound concentration 10 uM, replicate 2
[5] = 24 h, 1 µM, compound concentration 1 uM, replicate 1
[6] = 24 h, 1 µM, compound concentration 1 uM, replicate 2
[7] = 24 h, 10 µM, compound concentration 10 uM, replicate 1
[8] = 24 h, 10 µM, compound concentration 10 uM, replicate 2
[9] = 48 h, 1 µM, compound concentration 1 uM, replicate 1
[10] = 48 h, 1 µM, compound concentration 1 uM, replicate 2
[11] = 48 h, 10 µM, compound concentration 10 uM, replicate 1
[12] = 48 h, 10 µM, compound concentration 10 uM, replicate 2

## CNC(=O)Nc1ccc(-c2nc(N3CC4CCC(C3)O4)c3cnn(C4CCC5(CC4)OCCO5)c3n2)cc1
[1]
  Population Apoptotic (%): 47%
  Population Fragmented Nuclei (%): 38%
  Population Healthy Nuclei (%): 32%
  Population Hoechst High Intensity Objects (%): 14%
  Population Membrane Permeable-Phenotype (%): 29%
  Population Mitochondria Different-Phenotype (%): 4%
  Population Mitotic Cells (%): 52%
  Population Normal (%): 85%
  Population Pyknosed Nuclei (%): 28%
  Population Tubulin-Different-Phenotype (%): 54%
  Total Cell Count: 85
[2]
  Population Apoptotic (%): 0%
  Population Fragmented Nuclei (%): 28%
  Population Healthy Nuclei (%): 55%
  Population Hoechst High Intensity Objects (%): 10%
  Population Membrane Permeable-Phenotype (%): 5%
  Population Mitochondria Different-Phenotype (%): 13%
  Population Mitotic Cells (%): 100%
  Population Normal (%): 89%
  Population Pyknosed Nuclei (%): 16%
  Population Tubulin-Different-Phenotype (%): 18%
  Total Cell Count: 54
[3]
  Population Apoptotic (%): 50%
  Population Fragmented Nuclei (%): 28%
  Population Healthy Nuclei (%): 29%
  Population Hoechst High Intensity Objects (%): 16%
  Population Membrane Permeable-Phenotype (%): 30%
  Population Mitochondria Different-Phenotype (%): 15%
  Population Mitotic Cells (%): 50%
  Population Normal (%): 83%
  Population Pyknosed Nuclei (%): 41%
  Population Tubulin-Different-Phenotype (%): 96%
  Total Cell Count: 104
[4]
  Population Apoptotic (%): 25%
  Population Fragmented Nuclei (%): 13%
  Population Healthy Nuclei (%): 54%
  Population Hoechst High Intensity Objects (%): 6%
  Population Membrane Permeable-Phenotype (%): 36%
  Population Mitochondria Different-Phenotype (%): 75%
  Population Mitotic Cells (%): 75%
  Population Normal (%): 93%
  Population Pyknosed Nuclei (%): 32%
  Total Cell Count: 107
[5]
  Population Apoptotic (%): 38%
  Population Fragmented Nuclei (%): 30%
  Population Healthy Nuclei (%): 33%
  Population Hoechst High Intensity Objects (%): 20%
  Population Membrane Permeable-Phenotype (%): 25%
  Population Mitochondria Different-Phenotype (%): 10%
  Population Mitotic Cells (%): 61%
  Population Normal (%): 79%
  Population Pyknosed Nuclei (%): 35%
  Population Tubulin-Different-Phenotype (%): 60%
  Total Cell Count: 74
[6]
  Population Apoptotic (%): 25%
  Population Fragmented Nuclei (%): 19%
  Population Healthy Nuclei (%): 64%
  Population Hoechst High Intensity Objects (%): 18%
  Population Membrane Permeable-Phenotype (%): 8%
  Population Mitochondria Different-Phenotype (%): 6%
  Population Mitotic Cells (%): 75%
  Population Normal (%): 81%
  Population Pyknosed Nuclei (%): 16%
  Population Tubulin-Different-Phenotype (%): 23%
  Total Cell Count: 55
[7]
  Population Apoptotic (%): 77%
  Population Fragmented Nuclei (%): 28%
  Population Healthy Nuclei (%): 35%
  Population Hoechst High Intensity Objects (%): 18%
  Population Membrane Permeable-Phenotype (%): 25%
  Population Mitochondria Different-Phenotype (%): 37%
  Population Mitotic Cells (%): 22%
  Population Normal (%): 81%
  Population Pyknosed Nuclei (%): 35%
  Population Tubulin-Different-Phenotype (%): 88%
  Total Cell Count: 93
[8]
  Population Apoptotic (%): 41%
  Population Fragmented Nuclei (%): 8%
  Population Healthy Nuclei (%): 42%
  Population Hoechst High Intensity Objects (%): 6%
  Population Membrane Permeable-Phenotype (%): 44%
  Population Mitochondria Different-Phenotype (%): 84%
  Population Mitotic Cells (%): 58%
  Population Normal (%): 93%
  Population Pyknosed Nuclei (%): 49%
  Population Tubulin-Different-Phenotype (%): 96%
  Total Cell Count: 90
[9]
  Population Apoptotic (%): 33%
  Population Fragmented Nuclei (%): 42%
  Population Healthy Nuclei (%): 37%
  Population Hoechst High Intensity Objects (%): 19%
  Population Membrane Permeable-Phenotype (%): 13%
  Population Mitochondria Different-Phenotype (%): 8%
  Population Mitotic Cells (%): 66%
  Population Normal (%): 80%
  Population Pyknosed Nuclei (%): 19%
  Population Tubulin-Different-Phenotype (%): 43%
  Total Cell Count: 76
[10]
  Population Apoptotic (%): 75%
  Population Fragmented Nuclei (%): 33%
  Population Healthy Nuclei (%): 61%
  Population Hoechst High Intensity Objects (%): 12%
  Population Membrane Permeable-Phenotype (%): 10%
  Population Mitochondria Different-Phenotype (%): 2%
  Population Mitotic Cells (%): 25%
  Population Normal (%): 87%
  Population Pyknosed Nuclei (%): 5%
  Population Tubulin-Different-Phenotype (%): 10%
  Total Cell Count: 88
[11]
  Population Apoptotic (%): 50%
  Population Fragmented Nuclei (%): 42%
  Population Healthy Nuclei (%): 37%
  Population Hoechst High Intensity Objects (%): 19%
  Population Membrane Permeable-Phenotype (%): 19%
  Population Mitochondria Different-Phenotype (%): 61%
  Population Mitotic Cells (%): 50%
  Population Normal (%): 80%
  Population Pyknosed Nuclei (%): 20%
  Population Tubulin-Different-Phenotype (%): 80%
  Total Cell Count: 87
[12]
  Population Apoptotic (%): 33%
  Population Fragmented Nuclei (%): 48%
  Population Healthy Nuclei (%): 49%
  Population Hoechst High Intensity Objects (%): 9%
  Population Membrane Permeable-Phenotype (%): 18%
  Population Mitochondria Different-Phenotype (%): 12%
  Population Mitotic Cells (%): 66%
  Population Normal (%): 90%
  Population Pyknosed Nuclei (%): 2%
  Population Tubulin-Different-Phenotype (%): 92%
  Total Cell Count: 122

Reference: ChEMBL document CHEMBL4689842, “EUbOPEN Chemogenomics Library wave 1” (2021)
